Measurements from paper PMC4380538 (Bioorganic & medicinal chemistry, 2015).
“Also recorded” adds a separate entry of the source.

Target: T1, hCCK2R (Homo sapiens, UniProt P32239)
T1 sequence (P32239 1-447): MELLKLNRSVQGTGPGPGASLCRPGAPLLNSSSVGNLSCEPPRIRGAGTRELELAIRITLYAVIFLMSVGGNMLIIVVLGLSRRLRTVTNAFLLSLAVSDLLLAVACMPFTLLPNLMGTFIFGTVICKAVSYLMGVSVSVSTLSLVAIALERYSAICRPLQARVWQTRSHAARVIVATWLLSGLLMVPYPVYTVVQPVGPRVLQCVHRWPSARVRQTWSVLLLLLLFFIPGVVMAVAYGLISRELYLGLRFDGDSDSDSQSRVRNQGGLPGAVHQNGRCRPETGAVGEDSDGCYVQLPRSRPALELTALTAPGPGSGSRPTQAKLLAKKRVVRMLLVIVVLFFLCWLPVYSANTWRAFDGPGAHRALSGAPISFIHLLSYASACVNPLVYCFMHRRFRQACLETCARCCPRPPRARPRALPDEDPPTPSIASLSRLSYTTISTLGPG
Test: Competitive binding assay
Conditions: against probe 3 (15 nM); concentration range 10^-5 to 10^-12 M
In short: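 HEK-293 cells engineered to overexpress hCCK2R and hMC4R, kept in selective medium and seeded at 240,000 cells/well in six-well plates (~1 × 10^6 cells at 90% confluence). Medium replaced with test compound (10^-5 to 10^-12 M, twelve levels) plus 15 nM Eu-labelled CCK4 probe in binding buffer for 1 h, 37 °C, CO₂. Cells pelleted and washed three times in basic buffer. DELFIA enhancement for 1 h, 37 °C. Supernatant read by TRF. Ki reported with SEM.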

Row | SMILES | Competitive inhibition of probe 3 binding (in words)
1 | NC(=O)[C@H](CO)NC(=O)CCCCCn1cc(CN(Cc2cn(CCCCCC(=O)N[C@@H](CO)C(N)=O)nn2)Cc2cn(CCCCCC(=O)N[C@@H](CO)C(N)=O)nn2)nn1 [Compound 15] | not competitive inhibitors; also recorded: did not interfere with the binding and uptake of probe 3
2 | NC(=O)[C@H](CO)NC(=O)CCCCCn1cc(COc2cc(OCc3cn(CCCCCC(=O)N[C@@H](CO)C(N)=O)nn3)cc(OCc3cn(CCCCCC(=O)N[C@@H](CO)C(N)=O)nn3)c2)nn1 [Compound 16] | not competitive inhibitors; also recorded: did not interfere with the binding and uptake of probe 3
